Test results reported in article PMC8867604 (European journal of pharmacology, 2020).
Read-outs that look alike come from different tables or passages of the source. Values belong to the compound of their own block, whether it stands above or below them. Residues, ends and D or L forms follow the SMILES beside them. *: point of attachment. Cbz = O=C(OCc1ccccc1)*; OtBu = CC(C)(C)O*

Legend:
Format in all cases: cell-based, human
HEK293 cells = settings: for IC50: Homo sapiens, HEK293, 24 h, read-out: IC50 (cell viability)
NF-κB [1] = experiment: NF-κB luciferase reporter assay, antagonists with TNFα stimulation; settings: for effect on NF-κB expression / effect on NF-κB pathway activity / mode of action on NF-κB signaling: TNFα stimulated, 24 h; for EC50: Homo sapiens, HEK293, 24 h, read-out: EC50 (NF-kB reporter); for effect on NF-κB pathway activity: at low micromolar concentrations
MAF1329 ependymoma cells = system: MAF1329 ependymoma cells
NF-κB [2] = experiment: NF-κB luciferase reporter assay, agonists without TNFα; settings: HEK293 reporter cells, no TNFα, 24 h
How it was run: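 HEK293 stable NF-κB GFP-luciferase reporter line grown in DMEM with 10% FBS and 1% pen/strep at 37°C, 5% CO2. Seeded 1x10^4/well (96-well) or 1x10^3/well (384-well) 12 h before dosing across a concentration range in fresh medium, with vehicle-only controls. Incubated 24 h, then luminescence read. Drug/vehicle luminescence ratio plotted against log10 concentration to derive EC50. Triplicate or quadruplicate doses, ≥3 experiments.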

[3] = at low or mid-range micromolar concentrations
[4] = at low micromolar concentrations

Structure (SMILES): [O-][S+](c1ccccc1)c1ccc2nnnn2n1 (stereo not drawn) [Ro106–9920]
effect on cell viability (HEK293 cells): did not result in a decrease of cell viability

effect on NF-κB expression (NF-κB [1]; [3]): agonistic effect
Structure (SMILES): CC(C)(C)c1ccc(S(=O)(=O)/C=C/C#N)cc1 [BAY 11–7085]
cytotoxic effect (HEK293 cells): no cytotoxic effect

effect on NF-κB expression (NF-κB [1]; HEK-293 reporter cells): no specific effect
Structure (SMILES): O=C(c1ccc(Nc2nccc(-c3cc4ccccc4s3)n2)cc1)N1CCC(N2CCCC2)CC1 [IKK-16]
effect on cell viability (HEK293 cells): no specific effect

effect on NF-κB expression (NF-κB [1]; HEK-293 reporter cells): no specific effect
EC50 (NF-κB [1]): 35000 nM
Structure (SMILES): O=c1cc(-c2ccc(O)c(O)c2)oc2cc(O)cc(O)c12 [Luteolin]
IC50 (HEK293 cells): > 100000 nM

effect on NF-κB expression (NF-κB [1]; [3]): agonistic effect
Structure (SMILES): Cc1ccc(S(=O)(=O)/C=C/C#N)cc1 [BAY 11–7082]
cytotoxic effect (HEK293 cells): no cytotoxic effect

Structure (SMILES): CC1=C(O)C(=O)C=C2C1=CC=C1[C@@]2(C)CC[C@@]2(C)[C@@H]3C[C@](C)(C(=O)O)CC[C@]3(C)CC[C@]12C [Celastrol]
EC50 (NF-κB [1]): 82 nM
effect on NF-κB pathway activity (NF-κB [1]): act as agonists and increased pathway activity
IC50 (HEK293 cells): 475 nM
effect on cell viability (HEK293 cells; [4]): without effecting cell viability
IC50 (MAF1329 ependymoma cells; Homo sapiens, read-out: IC50 (cell viability of MAF1329)): 1700 nM

effect on NF-κB expression (NF-κB [1]; [3]): agonistic effect
Structure (SMILES): Br.Cc1cc2nc(NCCCO)n(CC(=O)c3cc(C(C)(C)C)c(O)c(C(C)(C)C)c3)c2cc1C [CID 2858522]
cytotoxic effect (HEK293 cells): no cytotoxic effect

EC50 (NF-κB [1]): < 1 nM
Structure (SMILES): NC(=O)Nc1sc(-c2ccc(F)cc2)cc1C(N)=O [TCPA-1, 2-[(Aminocarbonyl)amino]-5-(4-fluorophenyl)-3-thiophenecarboxamide]
effect on cell viability (HEK293 cells; at low concentrations): did not result in a decrease of cell viability

EC50 (NF-κB [1]): > 100000 nM
effect on NF-κB expression (NF-κB [1]; [3]): agonistic effect
Structure (SMILES): Oc1cc(O)cc(/C=C/c2ccc(O)c(O)c2)c1 [Piceatannol]
cytotoxic effect (HEK293 cells): no cytotoxic effect
IC50 (HEK293 cells): > 100000 nM

mode of action on NF-κB signaling (NF-κB [1]; HEK-293 reporter cells): work antagonistically
Structure (SMILES): C[C@]1(CO)CN(c2cc(C(=O)Nc3ccc4c(c3)-c3c(c(C(N)=O)nn3-c3ccc(F)cc3)CC4)c(Cl)cn2)C[C@@]1(C)CO [PF-184]
effect on cell viability (HEK293 cells): did not result in a decrease of cell viability

Structure (SMILES): COc1cc(O)cc(O)c1C(=O)/C=C/c1ccccc1 [Cardamonin]
effect on NF-κB pathway activity (NF-κB [1]): act as agonists and increased pathway activity
effect on cell viability (HEK293 cells; [4]): without effecting cell viability
change in cell viability of MAF1329 (MAF1329 ependymoma cells; C11orf95-RELA fusion positive ependymoma cell culture): no change in cell viability

Structure (SMILES): CCNC(=O)[C@H]1O[C@@H](n2cnc3c(N)nc(NCCc4ccc(CCC(=O)O)cc4)nc32)[C@H](O)[C@@H]1O [CGS 21680]
NF-κB agonist effect (NF-κB [2]): no effect

EC50 (NF-κB [1]): 4270 nM
Structure (SMILES): CS(=O)(=O)N1CCN(Cc2cc3nc(-c4cccc5[nH]ncc45)nc(N4CCOCC4)c3s2)CC1 [Pictalisib, 2-(1 H -Indazol-4-yl)-6-(4-methanesulfonyl-piperazin-1-ylmethyl)-4-morpholin-4-yl-thieno[3,2-d]pyrimidine]
IC50 (HEK293 cells): 7470 nM

Structure (SMILES): CC(=O)O[C@@]12C[C@@H](C)[C@@]3(O)[C@@H](C=C(CO)C[C@]4(O)C(=O)C(C)=C[C@@H]34)[C@@H]1C2(C)C [Prostratin]
concentration at which NF-κB agonist activity was seen (NF-κB [2]): 1000 nM

Structure (SMILES): O=C(Nc1cc(C(F)(F)F)cc(C(F)(F)F)c1)c1cc(Cl)ccc1O [IMD 0354]
mode of action on NF-κB signaling (NF-κB [1]; HEK-293 reporter cells): work antagonistically
EC50 (NF-κB [1]): 292 nM
IC50 (HEK293 cells): 1560 nM
effect on cell viability (HEK293 cells; at low concentrations): did not result in a decrease of cell viability

Structure (SMILES): CC[C@H](C)[C@H](NC(=O)OCc1ccccc1)C(=O)N[C@@H](CCC(=O)OC(C)(C)C)C(=O)N[C@@H](C)C(=O)N[C@H](C=O)CC(C)C [PSI] (Cbz-IE(OtBu)AL-aldehyde)
effect on NF-κB pathway activity (NF-κB [1]): act as agonists and increased pathway activity
effect on cell viability (HEK293 cells): without effecting cell viability

Structure (SMILES): C=C(C)[C@@H]1CC[C@]2(C(=O)O)CC[C@]3(C)[C@H](CC[C@@H]4[C@@]5(C)CC[C@H](O)C(C)(C)[C@@H]5CC[C@]43C)[C@@H]12 [betulinic acid, Betulinic acid]
concentration at which NF-κB agonist activity was seen (NF-κB [2]): 100,000 nM
